Reference: ChEMBL document CHEMBL1125104, “Long-acting dihydropyridine calcium antagonists. 5. Synthesis and structure-activity relationships for a series of 2-[[(N-substituted-heterocyclyl)ethoxy]methyl]-1,4-dihydropyridine calcium antagonists” (J Med Chem, 1990)

Tests used:
Cavia porcellus = organism: Cavia porcellus; experiment: Concentration required to depress contraction in the Langendorff-perfused guinea pig heart; assay type: functional
Outline: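 Langendorff-perfused guinea pig heart, in vitro. The negative inotropic effect is given as IC25, the concentration that depresses contraction by 25%.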

Rattus norvegicus = organism: Rattus norvegicus; experiment: Concentration required to block Ca+2-induced contraction of K+ depolarized rat aorta; assay type: functional
Outline: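 Isolated rat aorta depolarized with potassium; contraction triggered by added calcium. IC50 is the concentration that inhibits the calcium-induced contraction by 50%.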

[1] = […] of rat aorta to […] of guinea pig; assay type: functional
[2] = Half life of the compound
Canis familiaris = experiment: Coronary vasodilator activity in anesthetized dogs at the dose of 150 ug/kg (iv); assay type: functional, Canis lupus familiaris

Row | IC50 (Rattus norvegicus) [nM] | half-life [2] [min] | Structure (SMILES) | pIC25 (Cavia porcellus) | Selectivity index [1] | Decrease (Canis familiaris) [%]
1 | 3.16 | 30 | CCO/C(O)=C1\C(COCCN2CC(=O)NC2=O)=NC(C)=C(C(=O)OC)C1c1cccc(Cl)c1Cl (stereo not given) | 7.1 | 25 | 65
2 | 20 |  | CCO/C(O)=C1\C(COCCN2CC(=O)NC2=O)=NC(C)=C(C(=O)OC)C1c1ccccc1Cl (stereo not given) | 6.3 | 25 | 
3 |  | 10 | CCO/C(O)=C1\C(COCCN2CC(=O)N(C)C2=O)=NC(C)=C(C(=O)OC)C1c1cccc(Cl)c1Cl (stereo not given) | 7.2 |  | 50
4 | 5.01 | 30 | CCO/C(O)=C1\C(COCCn2ccnn2)=NC(C)=C(C(=O)OC)C1c1cccc(Cl)c1Cl (stereo not given) | 7.3 | 10 | 79
5 |  | > 180 | CCO/C(O)=C1\C(COCCN2CC(=O)N=C2N)=NC(C)=C(C(=O)OC)C1c1cccc(Cl)c1Cl (stereo not given) |  |  | 60
6 | 31.6 |  | CCO/C(O)=C1\C(COCCN2C(=O)CNC2=O)=NC(C)=C(C(=O)OC)C1c1ccccc1Cl (stereo not given) | 6.8 | 5 | 
7 | 25.1 |  | CCO/C(O)=C1\C(COCCN2CC(=O)N(C)C2=O)=NC(C)=C(C(=O)OC)C1c1ccccc1Cl (stereo not given) | 6.4 | 16 | 

The remaining lines, values behind:

Row | Structure (SMILES) | IC50 (Rattus norvegicus) [nM] | half-life [2] [min] | pIC25 (Cavia porcellus) | Selectivity index [1] | Decrease (Canis familiaris) [%]
8 | CCO/C(O)=C1\C(COCCn2cc(N)n(C)c2=O)=NC(C)=C(C(=O)OC)C1c1ccccc1Cl (stereo not given) | 25.1 |  | 6.2 | 25 | 
9 | CCO/C(O)=C1\C(COCCn2nncc2C(N)=O)=NC(C)=C(C(=O)OC)C1c1cccc(Cl)c1Cl (stereo not given) | 15.8 |  | 6.5 | 20 | 
10 | CCO/C(O)=C1\C(COCCN2CC(=O)N=C2N)=NC(C)=C(C(=O)OC)C1c1ccccc1Cl (stereo not given) | 20 |  | 6.1 | 40 | 
11 | CCO/C(O)=C1\C(COCCn2cc(N)nc2O)=NC(C)=C(C(=O)OC)C1c1ccccc1Cl (stereo not given) | 31.6 |  | <6 | >32 | 
12 | CCO/C(O)=C1\C(COCCn2cc(C(N)=O)nn2)=NC(C)=C(C(=O)OC)C1c1ccccc1Cl (stereo not given) | 20 |  | <6 | >50 | 
13 | CCOC(=O)c1cn(CCOCC2=NC(C)=C(C(=O)OC)C(c3ccccc3Cl)/C2=C(\O)OCC)nn1 (stereo not given) | 50.1 |  | 7 | 2 | 
14 | CCO/C(O)=C1\C(COCCn2ccnn2)=NC(C)=C(C(=O)OC)C1c1ccccc1Cl (stereo not given) | 15.8 |  | 7.3 | 3 | 
15 | CCO/C(O)=C1\C(COCCn2ccnc2C)=NC(C)=C(C(=O)OC)C1c1ccccc1Cl (stereo not given) | 2.51 |  | 7.8 | 6 | 
16 | CCO/C(O)=C1\C(COCCn2c(N)cnc2O)=NC(C)=C(C(=O)OC)C1c1ccccc1Cl (stereo not given) | 158 |  | 6 | 6 | 
17 | CCOC(=O)c1cnnn1CCOCC1=NC(C)=C(C(=O)OC)C(c2ccccc2Cl)/C1=C(\O)OCC (stereo not given) | 100 |  | 6.9 | 1.3 | 
18 | CCOC(=O)C1=C(COCCN)NC(C)=C(C(=O)OC)C1c1ccccc1Cl (stereo not given) [AMLODIPINE] | 7.94 |  | 7.2 | 8 | 
19 | CCO/C(O)=C1\C(COCCn2c(C)nc(C)c2C)=NC(C)=C(C(=O)OC)C1c1ccccc1Cl (stereo not given) | 5.01 |  | 7.5 | 6 | 
20 | COC(=O)C1=C(C)NC(C)=C(C(=O)OC)C1c1ccccc1[N+](=O)[O-] [NIFEDIPINE] |  | 36 | 7.5 | 8 | 77
21 | CCO/C(O)=C1\C(COCCn2cnc3ccccc32)=NC(C)=C(C(=O)OC)C1c1ccccc1Cl (stereo not given) | 20 |  | 7.2 | 3 | 
22 | CCO/C(O)=C1\C(COCCn2cc(C(N)=O)nn2)=NC(C)=C(C(=O)OC)C1c1cccc(Cl)c1Cl (stereo not given) | 3.16 | 20 | 6.6 | 80 | 54
23 | CCO/C(O)=C1\C(COCCn2nncc2C(N)=O)=NC(C)=C(C(=O)OC)C1c1ccccc1Cl (stereo not given) | 100 |  | 6.3 | 5 | 
